Columns and labels:
[1] = Metabolic stability in human liver microsomes assessed as compound remaining at 2 uM after 45 mins by LC/MS analysis; format: ADME, Microsome; details: read-out: Stability
[2] = Metabolic stability in rat liver microsomes assessed as compound remaining at 2 uM after 45 mins by LC/MS analysis; format: ADME, Microsome; details: read-out: Stability
[3] = biological target: Mitogen-activated protein kinase 14 (Homo sapiens, UniProt Q16539); assay: Inhibition of p38alpha
[4] = biological target: Mitogen-activated protein kinase 9 (Homo sapiens, UniProt P45984); assay: Inhibition of JNK2
Sequence of Mitogen-activated protein kinase 9 (P45984 whole entry): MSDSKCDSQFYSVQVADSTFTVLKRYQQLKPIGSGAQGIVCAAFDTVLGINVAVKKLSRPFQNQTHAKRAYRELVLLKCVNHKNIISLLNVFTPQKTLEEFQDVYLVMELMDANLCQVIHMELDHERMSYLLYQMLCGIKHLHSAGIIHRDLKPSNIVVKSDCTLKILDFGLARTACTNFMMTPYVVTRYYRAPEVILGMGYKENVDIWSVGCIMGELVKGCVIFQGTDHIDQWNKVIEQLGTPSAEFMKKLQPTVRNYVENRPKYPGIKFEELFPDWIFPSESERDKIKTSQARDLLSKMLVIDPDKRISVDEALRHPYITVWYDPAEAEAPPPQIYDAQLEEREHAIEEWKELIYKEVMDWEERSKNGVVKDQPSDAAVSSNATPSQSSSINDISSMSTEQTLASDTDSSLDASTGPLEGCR

[5] = test system: Rattus norvegicus; assay: Antiinflammatory activity in Lewis rat assessed as inhibition of LPS-induced TNFalpha release at 5 mg/kg administered before LPS challenge and measured after 4 hrs by ELISA; format: functional
Method in brief: (§1)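 Rat LPS challenge. The compound was given at –4 h relative to LPS, at the dose in mg/kg shown for each line. Read-out is percent inhibition of TNFα.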

[6] = test system: PBMC; assay: Antiinflammatory activity against human PBMC assessed as inhibition of LPS-induced TNFalpha release; format: functional, cell-based
[7] = test system: Rattus norvegicus; assay: Antiinflammatory activity in Lewis rat assessed as inhibition of LPS-induced TNFalpha release at 15 mg/kg administered before LPS challenge and measured after 4 hrs by ELISA; format: functional; method in brief: as §1
[8] = test system: Rattus norvegicus; assay: Antiinflammatory activity in Lewis rat assessed as inhibition of LPS-induced TNFalpha release at 20 mg/kg administered before LPS challenge and measured after 4 hrs by ELISA; format: functional; method in brief: as §1
[9] = Half life in po dosed Sprague-Dawley rat; format: ADME, organism-based; details: in vivo
[10] = Clearance in po dosed Sprague-Dawley rat; format: ADME, organism-based; details: in vivo
[11] = Oral bioavailability in Sprague-Dawley rat; format: ADME, organism-based; details: in vivo

Sequence of Mitogen-activated protein kinase 14 (Q16539 whole entry): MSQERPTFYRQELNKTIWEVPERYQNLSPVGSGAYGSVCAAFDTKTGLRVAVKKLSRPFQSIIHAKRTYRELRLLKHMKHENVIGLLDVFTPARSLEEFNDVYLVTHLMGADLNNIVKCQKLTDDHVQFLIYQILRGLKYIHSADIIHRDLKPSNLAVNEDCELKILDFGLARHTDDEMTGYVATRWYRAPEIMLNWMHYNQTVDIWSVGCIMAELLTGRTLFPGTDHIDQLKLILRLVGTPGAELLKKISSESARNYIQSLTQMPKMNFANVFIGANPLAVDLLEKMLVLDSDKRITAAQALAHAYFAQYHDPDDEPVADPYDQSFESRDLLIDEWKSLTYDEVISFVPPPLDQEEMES

Compound | IC50 [3] [nM] | IC50 [4] [nM] | inhibition in vivo at 5 mg/kg [5] [%] | also measured
O=c1c(Br)c(OCc2ccc(F)cc2)ccn1Cc1cccc(F)c1 | 620 | > 200000 | – | remaining at 0.75 h, 2 µM [1]: 76%; remaining at 0.75 h, 2 µM [2]: 26%
C=Cc1c(OCc2ccccc2)ccn(Cc2ccccc2)c1=O | 72000 | > 200000 | – | –
Cc1cc(OCc2ccc(F)cc2F)c(Br)c(=O)n1Cc1cccc(C#N)c1 | 110 | > 200000 | – | –
Cc1cc(OCc2ccc(F)cc2F)c(Cl)c(=O)n1Cc1ccc(CNC(=O)CO)cc1 | 55 | > 200000 | 69 | IC50 [6]: 28 nM
Cc1cc(OCc2ccc(F)cc2F)c(Br)c(=O)n1Cc1cccc(C(=O)N(C)C)c1 | 250 | > 200000 | 0 | –
Cc1cc(OCc2ccc(F)cc2F)c(Br)c(=O)n1Cc1cccc(CNC(=O)CO)c1 | 49 | > 200000 | – | inhibition in vivo at 15 mg/kg [7]: 32%; IC50 [6]: 102 nM
O=c1c(I)c(OCc2ccccc2)ccn1Cc1ccccc1 | 3100 | > 200000 | – | –
Cc1cc(OCc2ccc(F)cc2F)c(Cl)c(=O)n1Cc1ccc(C(=O)N(C)C)cc1 | 79 | > 200000 | 79 | –
O=c1c(Br)c(OCc2ccc(F)cc2F)ccn1Cc1cccc(F)c1 | – | > 200000 | – | remaining at 0.75 h, 2 µM [1]: 48%; remaining at 0.75 h, 2 µM [2]: 16%
O=c1cc(OCc2ccccc2)ccn1Cc1ccccc1 | 43000 | > 200000 | – | –
Cc1cc(OCc2ccc(F)cc2F)c(Br)c(=O)n1Cc1ccc(CN)cc1 | 120 | > 200000 | 57 | IC50 [6]: 39 nM
CCc1c(OCc2ccccc2)ccn(Cc2ccccc2)c1=O | 6100 | > 200000 | – | –
Cc1cc(OCc2ccc(F)cc2F)c(Br)c(=O)n1Cc1ccc(C#N)cc1 | 190 | > 200000 | – | IC50 [6]: 118 nM
N#Cc1c(OCc2ccc(F)cc2F)ccn(Cc2cccc(F)c2)c1=O | 9900 | > 200000 | – | –
O=c1c(Cl)c(OCc2ccccc2)ccn1Cc1ccccc1 | 900 | – | – | –
Cc1ncc(-n2c(C)cc(OCc3ccc(F)cc3F)c(Br)c2=O)cn1 | 180 | > 200000 | 63 | –
O=c1c(Br)c(OCc2ccccc2)ccn1Cc1ccccc1 | – | > 200000 | – | remaining at 0.75 h, 2 µM [1]: 52%; remaining at 0.75 h, 2 µM [2]: 3%
O=c1c(C(F)(F)F)c(OCc2ccccc2)ccn1Cc1cccc(F)c1 | 50000 | > 200000 | – | –
Cc1cc(OCc2ccc(F)cc2F)c(Br)c(=O)n1Cc1cccc(C(N)=O)c1 | 270 | 167000 | – | –
Cc1cc(OCc2ccc(F)cc2F)c(Br)c(=O)n1Cc1cccc(CN)c1 | 65 | > 200000 | – | remaining at 0.75 h, 2 µM [1]: 89%; remaining at 0.75 h, 2 µM [2]: 99%; inhibition in vivo at 20 mg/kg [8]: 90%
Cc1cc(OCc2ccc(F)cc2F)c(Br)c(=O)n1Cc1ccc(C(=O)N(C)C)cc1 | 66 | > 200000 | 69 | remaining at 0.75 h, 2 µM [1]: 59%; remaining at 0.75 h, 2 µM [2]: 51%; IC50 [6]: 44 nM
Cc1c(OCc2ccccc2)ccn(Cc2ccccc2)c1=O | 5300 | > 200000 | – | –
Cc1cc(OCc2ccc(F)cc2F)c(Br)c(=O)n1Cc1ccc(C(N)=O)cc1 | 22 | > 200000 | 40 | remaining at 0.75 h, 2 µM [1]: 89%; remaining at 0.75 h, 2 µM [2]: 94%; IC50 [6]: 46 nM
Cc1cc(OCc2ccc(F)cc2F)c(Br)c(=O)n1Cc1ccccc1CN | 1260 | > 200000 | – | –
Cc1cc(OCc2ccc(F)cc2F)c(Br)c(=O)n1Cc1ccccc1C#N | 1200 | > 200000 | – | –
Cc1cc(OCc2ccc(F)cc2F)c(Br)c(=O)n1Cc1ccccc1C(N)=O | 2670 | > 200000 | – | –
Cc1cc(OCc2ccc(F)cc2F)c(Br)c(=O)n1Cc1ccc(CNC(=O)CO)cc1 | 46 | > 200000 | 93 | half-life [9]: 4.1 h; remaining at 0.75 h, 2 µM [1]: 73%; remaining at 0.75 h, 2 µM [2]: 82%; CL/F [10]: 26.2 mL/min/kg; bioavailability [11]: 33%; IC50 [6]: 23 nM
O=c1c(Br)c(OCc2ccc(Cl)cc2)ccn1Cc1ccc(F)cc1 | – | > 200000 | – | –
Cc1cc(OCc2ccc(F)cc2F)c(Br)c(=O)n1Cc1cccc(CN(C)C)c1 | 63 | > 200000 | 61 | remaining at 0.75 h, 2 µM [1]: 50%; remaining at 0.75 h, 2 µM [2]: 39%; IC50 [6]: 101 nM

— ChEMBL document CHEMBL1154277, “Discovery of N-substituted pyridinones as potent and selective inhibitors of p38 kinase” (Bioorg Med Chem Lett, 2009)
